# Columns and labels:
# SNU-5 = experiment: Growth inhibition of human SNU5 cells after 72 hrs by CCK-8 assay; type: functional, cell-based
# Cytochrome P450 3A4 [1] = target: T1, Cytochrome P450 3A4 (Homo sapiens, UniProt P08684); experiment: (§1) Time dependent irreversible inhibition of CYP3A4 in human liver microsomes at 10 uM preincubated with compound followed by NADPH addition by LC-MS/MS analysis; type: ADME; details: microsomes, 10 µM
# Procedure, shortened: (§2)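 HLM (0.2 mg/ml) with 10 µM compound were preincubated 0, 5, 10 or 20 min at 37°C with 1 mM NADPH or PBS. Substrate cocktail (halved concentrations) plus NADPH was then added for 10 min. Metabolites were measured by LC-MS/MS. Kobs is the slope of relative activity versus preincubation time.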
# Cytochrome P450 2C9 = Cytochrome P450 2C9 (Homo sapiens, UniProt P11712); experiment: (§3) Reversible inhibition of CYP2C9 in human liver microsomes at 10 uM after 20 mins by in presence of NADPH LC-MS/MS analysis; type: ADME; details: microsomes, 20 min, 10 µM
# Sequence of Cytochrome P450 2C9 (P11712 whole entry): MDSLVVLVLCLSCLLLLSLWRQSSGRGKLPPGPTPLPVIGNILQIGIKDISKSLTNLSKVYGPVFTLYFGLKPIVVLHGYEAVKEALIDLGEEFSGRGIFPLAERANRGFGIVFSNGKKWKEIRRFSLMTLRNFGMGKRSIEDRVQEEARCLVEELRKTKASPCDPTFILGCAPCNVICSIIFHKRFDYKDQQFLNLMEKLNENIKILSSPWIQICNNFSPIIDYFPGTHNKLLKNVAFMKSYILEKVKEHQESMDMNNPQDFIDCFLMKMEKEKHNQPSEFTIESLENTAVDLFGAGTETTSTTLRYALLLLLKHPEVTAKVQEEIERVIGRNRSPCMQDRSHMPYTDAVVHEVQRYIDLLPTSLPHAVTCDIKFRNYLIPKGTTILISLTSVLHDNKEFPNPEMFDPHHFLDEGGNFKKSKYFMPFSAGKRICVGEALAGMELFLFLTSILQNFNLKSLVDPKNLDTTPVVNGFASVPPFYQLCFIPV
# [2] = Drug recovery in rat liver microsomes at 1 uM measured after 30 mins by LC-MS/MS analysis; type: ADME, microsome; details: liver microsomes, read-out: Drug recovery
# [3] = Intrinsic clearance in human liver microsomes assessed per mg protein at 1 uM preincubated for 5 mins followed by NADPH addition measured after 5 to 30 mins by LC-MS/MS analysis; type: ADME, microsome; details: read-out: CLH
# Procedure, shortened: (§4)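 Microsomes (0.5 mg/ml) with 1 µM compound were preincubated 5 min at 37°C in 100 mM phosphate buffer pH 7.4, then started with 1 mM NADPH. Samples were taken at 0, 5, 10 and 30 min, quenched with acetonitrile/tinidazole and run by LC-MS/MS. CLint = k / microsomal protein concentration. Midazolam was the positive control.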
# [4] = Drug recovery in monkey liver microsomes at 1 uM measured after 30 mins by LC-MS/MS analysis
# Cytochrome P450 2C19 = Cytochrome P450 2C19 (Homo sapiens, UniProt P33261); experiment: (§5) Reversible inhibition of CYP2C19 in human liver microsomes at 10 uM after 20 mins in presence of NADPH by LC-MS/MS analysis; type: ADME; details: microsomes, 20 min, 10 µM
# Sequence of Cytochrome P450 2C19 (P33261 whole entry): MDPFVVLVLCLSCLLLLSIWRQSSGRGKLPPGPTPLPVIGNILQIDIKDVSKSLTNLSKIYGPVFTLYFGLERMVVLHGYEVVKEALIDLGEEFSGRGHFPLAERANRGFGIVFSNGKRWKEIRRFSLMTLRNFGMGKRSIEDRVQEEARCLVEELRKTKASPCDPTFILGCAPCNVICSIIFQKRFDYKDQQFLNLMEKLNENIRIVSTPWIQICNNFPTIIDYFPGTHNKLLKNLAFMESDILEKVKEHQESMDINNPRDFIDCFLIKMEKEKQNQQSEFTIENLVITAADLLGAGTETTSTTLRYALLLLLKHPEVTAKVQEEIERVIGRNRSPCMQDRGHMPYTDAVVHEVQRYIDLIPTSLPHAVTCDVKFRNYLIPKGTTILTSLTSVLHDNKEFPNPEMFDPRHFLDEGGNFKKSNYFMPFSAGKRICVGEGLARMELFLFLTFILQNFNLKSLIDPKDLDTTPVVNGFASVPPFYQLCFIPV
# [5] = Intrinsic clearance in rat liver microsomes assessed per mg protein at 1 uM preincubated for 5 mins followed by NADPH addition measured after 5 to 30 mins by LC-MS/MS analysis; type: ADME, microsome; details: read-out: CLH; procedure, shortened: as §4
# NCI-H1993 = experiment: Growth inhibition of human NCI-H1993 cells after 72 hrs by CCK-8 assay; type: functional, cell-based
# [6] = Intrinsic clearance in monkey liver microsomes assessed per mg protein at 1 uM preincubated for 5 mins followed by NADPH addition measured after 5 to 30 mins by LC-MS/MS analysis; details: liver microsomes; read-out: CLH
# [7] = Drug recovery in human liver microsomes at 1 uM measured after 30 mins by LC-MS/MS analysis; type: ADME, microsome; details: liver microsomes, read-out: Drug recovery
# Procedure, shortened: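 Liver microsomes (0.5 mg/ml) were incubated with 1 µM compound at 37°C in 100 mM phosphate buffer pH 7.4 without NADPH for 30 min. Reactions were quenched with acetonitrile/tinidazole internal standard and analysed by LC-MS/MS. Recovery (%) was taken from the compound/internal standard peak area ratio.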
# Cytochrome P450 3A4 [8] = target: T1, Cytochrome P450 3A4; experiment: (§6) Reversible inhibition of CYP3A4 in human liver microsomes at 10 uM after 20 mins in presence of NADPH by LC-MS/MS analysis; type: ADME; details: microsomes, 20 min, 10 µM
# CYP3A4 [9] = target: T2, CYP3A4 (Homo sapiens, UniProt P08684); experiment: as §1; type: ADME; details: liver microsomes; procedure, shortened: as §2
# T2 sequence (P08684 whole entry): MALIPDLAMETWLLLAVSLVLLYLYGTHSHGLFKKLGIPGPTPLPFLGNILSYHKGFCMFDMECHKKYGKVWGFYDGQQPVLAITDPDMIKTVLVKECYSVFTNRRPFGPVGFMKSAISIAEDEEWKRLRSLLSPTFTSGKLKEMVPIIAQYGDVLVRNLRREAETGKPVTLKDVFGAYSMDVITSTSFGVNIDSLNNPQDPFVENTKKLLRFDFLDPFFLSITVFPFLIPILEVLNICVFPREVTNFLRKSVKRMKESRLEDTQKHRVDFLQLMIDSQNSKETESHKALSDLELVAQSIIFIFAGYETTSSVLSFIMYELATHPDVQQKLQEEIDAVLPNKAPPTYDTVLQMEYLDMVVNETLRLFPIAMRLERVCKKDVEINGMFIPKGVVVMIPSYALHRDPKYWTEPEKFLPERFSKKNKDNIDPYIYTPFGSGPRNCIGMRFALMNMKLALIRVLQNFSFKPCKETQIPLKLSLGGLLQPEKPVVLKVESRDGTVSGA
# CYP2D6 [10] = target: T3, CYP2D6 (Homo sapiens, UniProt P10635); experiment: Time dependent irreversible inhibition of CYP2D6 in human liver microsomes at 10 uM preincubated with compound followed by NADPH addition by LC-MS/MS analysis; type: ADME; details: liver microsomes; procedure, shortened: as §2
# T3 sequence (P10635 whole entry): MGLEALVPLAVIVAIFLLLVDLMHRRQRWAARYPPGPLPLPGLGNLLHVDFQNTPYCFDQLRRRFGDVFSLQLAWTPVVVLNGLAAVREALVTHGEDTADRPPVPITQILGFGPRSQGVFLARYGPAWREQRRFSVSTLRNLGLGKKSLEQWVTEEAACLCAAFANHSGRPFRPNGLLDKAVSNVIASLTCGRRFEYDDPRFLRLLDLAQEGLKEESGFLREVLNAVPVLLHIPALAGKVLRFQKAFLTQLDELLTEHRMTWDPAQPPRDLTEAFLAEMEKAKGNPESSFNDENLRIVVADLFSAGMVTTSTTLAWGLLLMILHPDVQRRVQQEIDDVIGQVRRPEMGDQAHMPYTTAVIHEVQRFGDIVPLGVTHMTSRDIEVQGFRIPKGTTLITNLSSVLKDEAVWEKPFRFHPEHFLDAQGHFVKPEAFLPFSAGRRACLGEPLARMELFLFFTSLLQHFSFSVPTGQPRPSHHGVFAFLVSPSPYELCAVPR
# CYP2C19 [11] = target: T4, CYP2C19 (Homo sapiens, UniProt P33261); experiment: Time dependent irreversible inhibition of CYP2C19 in human liver microsomes at 10 uM preincubated with compound followed by NADPH addition by LC-MS/MS analysis; type: ADME; procedure, shortened: as §2
# T4 sequence (P33261 whole entry): as the sequence (P33261 whole entry) above
# CYP1A2 [12] = target: T5, CYP1A2 (Homo sapiens, UniProt P05177); experiment: Time dependent irreversible inhibition of CYP1A2 in human liver microsomes at 10 uM preincubated with compound followed by NADPH addition by LC-MS/MS analysis; type: ADME; details: liver microsomes; procedure, shortened: as §2
# T5 sequence (P05177 whole entry): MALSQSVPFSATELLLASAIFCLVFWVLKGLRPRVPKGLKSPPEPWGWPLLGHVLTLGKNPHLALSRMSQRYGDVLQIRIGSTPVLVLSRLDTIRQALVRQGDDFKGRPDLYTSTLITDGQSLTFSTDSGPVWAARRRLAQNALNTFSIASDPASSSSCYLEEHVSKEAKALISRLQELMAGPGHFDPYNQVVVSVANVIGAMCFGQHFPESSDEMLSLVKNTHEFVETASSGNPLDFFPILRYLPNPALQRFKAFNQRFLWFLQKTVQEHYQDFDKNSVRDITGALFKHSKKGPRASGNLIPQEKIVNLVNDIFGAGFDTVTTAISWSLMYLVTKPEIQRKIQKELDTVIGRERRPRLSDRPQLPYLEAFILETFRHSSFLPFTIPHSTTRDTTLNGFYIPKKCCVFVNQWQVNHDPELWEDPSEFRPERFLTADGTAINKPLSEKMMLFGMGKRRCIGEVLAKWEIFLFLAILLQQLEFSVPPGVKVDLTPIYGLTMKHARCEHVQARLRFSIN
# CYP2C9 [13] = target: T6, CYP2C9 (Homo sapiens, UniProt P11712); experiment: Time dependent irreversible inhibition of CYP2C9 in human liver microsomes at 10 uM preincubated with compound followed by NADPH addition by LC-MS/MS analysis; type: ADME; details: liver microsomes; procedure, shortened: as §2
# T6 sequence (P11712 whole entry): as the sequence (P11712 whole entry) above
# CYP2D6 [14] = target: T3, CYP2D6; experiment: Reversible inhibition of CYP2D6 in human liver microsomes at 10 uM after 20 mins in presence of NADPH by LC-MS/MS analysis; type: ADME; details: liver microsomes
# [15] = Volume of distribution at steady state in Sprague-Dawley rat plasma at 1 mg/kg, iv by UPLC-MS/MS analysis; type: ADME, organism-based; details: read-out: Vdss
# Procedure, shortened: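 Male Sprague-Dawley rats (180-220 g), fasted overnight with water available, dosed iv (n=2). Blood on heparin collected from 0 to 1440 min. Plasma obtained by centrifugation and stored at -20°C. Proteins precipitated with acetonitrile containing internal standard, then UPLC-MS/MS. Vss taken from the iv data.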
# CYP3A4 [16] = target: T2, CYP3A4; experiment: as §6; type: ADME; details: liver microsomes
# [17] = Half life in Sprague-Dawley rat plasma at 1 mg/kg, iv by UPLC-MS/MS analysis; type: ADME, organism-based
# Procedure, shortened: (§7)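 Male Sprague-Dawley rats (180-220 g) were fasted overnight with free access to water. Dosing was intravenous (n=2) or oral at 6 mg/kg (n=3). Heparinized blood was drawn from 0 to 1440 min. Plasma was frozen at -20°C, then precipitated with acetonitrile containing internal standard, centrifuged and analysed by UPLC-MS/MS.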
# [18] = AUC (0 to 24 hrs) in Sprague-Dawley rat plasma at 6 mg/kg, po by UPLC-MS/MS analysis; type: ADME, organism-based; design: dose 6 mg/kg, time < 24 hr, route oral; procedure, shortened: as §7
# CYP1A2 [19] = target: T5, CYP1A2; experiment: Reversible inhibition of CYP1A2 in human liver microsomes at 10 uM after 20 mins in presence of NADPH by LC-MS/MS analysis; type: ADME
# CYP2C9 [20] = target: T6, CYP2C9; experiment: as §3; type: ADME; details: liver microsomes
# [21] = Clearance in Sprague-Dawley rat plasma at 1 mg/kg, iv by UPLC-MS/MS analysis; type: ADME, organism-based; procedure, shortened: as §7
# [22] = Cmax in Sprague-Dawley rat plasma at 6 mg/kg, po by UPLC-MS/MS analysis; type: ADME, organism-based; design: dose 6 mg/kg, route oral; procedure, shortened: as §7
# CYP2C19 [23] = target: T4, CYP2C19; experiment: as §5; type: ADME; details: liver microsomes
# [24] = (§8) Oral bioavailability in Sprague-Dawley rat plasma at 6 mg/kg by UPLC-MS/MS analysis; type: ADME, organism-based; details: Sprague-Dawley, plasma; procedure, shortened: as §7
# [25] = target: Hepatocyte growth factor receptor (Homo sapiens, UniProt P08581); experiment: Inhibition of c-MET (unknown origin) using TK substrate-biotin peptide as substrate preincubated for 5 to 10 mins followed by ATP addition measured after 30 mins by HTRF assay
# Sequence of Hepatocyte growth factor receptor (P08581 whole entry): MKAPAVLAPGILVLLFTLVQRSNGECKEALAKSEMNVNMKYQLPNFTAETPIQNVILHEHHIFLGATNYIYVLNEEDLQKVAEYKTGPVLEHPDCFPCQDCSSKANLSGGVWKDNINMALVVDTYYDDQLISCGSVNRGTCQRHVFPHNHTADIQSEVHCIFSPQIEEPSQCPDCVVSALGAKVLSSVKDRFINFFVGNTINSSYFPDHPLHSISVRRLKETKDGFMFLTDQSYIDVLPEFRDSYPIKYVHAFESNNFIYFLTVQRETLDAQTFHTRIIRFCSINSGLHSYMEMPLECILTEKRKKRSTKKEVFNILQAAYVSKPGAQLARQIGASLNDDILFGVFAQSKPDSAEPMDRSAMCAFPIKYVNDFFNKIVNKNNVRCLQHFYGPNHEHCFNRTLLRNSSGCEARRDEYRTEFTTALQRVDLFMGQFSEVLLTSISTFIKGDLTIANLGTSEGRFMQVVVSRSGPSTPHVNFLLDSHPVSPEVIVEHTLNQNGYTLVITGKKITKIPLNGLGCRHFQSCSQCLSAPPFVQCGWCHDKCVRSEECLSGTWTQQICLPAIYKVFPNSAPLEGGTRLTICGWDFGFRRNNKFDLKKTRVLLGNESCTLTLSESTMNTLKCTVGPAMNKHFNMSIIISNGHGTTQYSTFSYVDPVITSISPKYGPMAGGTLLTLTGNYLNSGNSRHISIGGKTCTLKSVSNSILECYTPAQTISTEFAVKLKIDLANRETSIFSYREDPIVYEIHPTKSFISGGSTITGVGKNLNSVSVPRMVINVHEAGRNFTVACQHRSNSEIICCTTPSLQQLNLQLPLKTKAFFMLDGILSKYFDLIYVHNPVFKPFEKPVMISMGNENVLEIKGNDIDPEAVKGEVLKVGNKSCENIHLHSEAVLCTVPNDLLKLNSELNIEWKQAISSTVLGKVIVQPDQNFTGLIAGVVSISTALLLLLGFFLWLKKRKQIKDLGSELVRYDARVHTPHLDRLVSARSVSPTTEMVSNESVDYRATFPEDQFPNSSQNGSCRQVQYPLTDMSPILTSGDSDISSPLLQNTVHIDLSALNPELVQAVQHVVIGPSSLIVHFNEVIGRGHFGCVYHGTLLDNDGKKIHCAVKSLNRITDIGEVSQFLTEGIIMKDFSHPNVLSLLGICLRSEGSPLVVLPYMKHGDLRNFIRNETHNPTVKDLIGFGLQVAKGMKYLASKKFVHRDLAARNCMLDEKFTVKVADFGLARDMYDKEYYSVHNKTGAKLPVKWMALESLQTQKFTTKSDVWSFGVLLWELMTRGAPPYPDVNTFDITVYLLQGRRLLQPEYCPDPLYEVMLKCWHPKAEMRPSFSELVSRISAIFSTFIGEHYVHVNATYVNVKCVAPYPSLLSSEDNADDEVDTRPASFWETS
# Rattus norvegicus = experiment: as §8; type: ADME, organism-based; details: in vivo; procedure, shortened: as §7
# T1 sequence (P08684 whole entry): as the sequence (P08684 whole entry) above
SMILES,"IC50 (SNU-5; Homo sapiens, SNU-5, 72 h) [nM]",TDI (Cytochrome P450 3A4 [1]),"remaining at 0.5 h, 1 µM [2] [%]",microsomal CLint at 1 µM [3] [µL/min/mg],"remaining at 0.5 h, 1 µM [4] [%]",microsomal CLint at 1 µM [5] [µL/min/mg],"IC50 (NCI-H1993; Homo sapiens, NCI-H1993, 72 h) [nM]",microsomal CLint at 1 µM [6] [µL/min/mg],"remaining at 0.5 h, 1 µM [7] [%]",inhibition at 10 µM (CYP3A4 [9]) [%],inhibition at 10 µM (CYP2D6 [10]) [%],inhibition at 10 µM (CYP2C19 [11]) [%],inhibition at 10 µM (CYP1A2 [12]) [%],inhibition at 10 µM (CYP2C9 [13]) [%],"inhibition at 20 min, 10 µM (CYP2D6 [14]) [%]","inhibition at 20 min, 10 µM (CYP3A4 [16]) [%]","inhibition at 20 min, 10 µM (CYP1A2 [19]) [%]","inhibition at 20 min, 10 µM (CYP2C9 [20]) [%]","inhibition at 20 min, 10 µM (CYP2C19 [23]) [%]",also measured
CC(c1c(F)cc2ncc(-c3cnn(C)c3)cc2c1F)n1nnc2ncc(-c3cnn(C)c3)nc21 (stereo unspecified),1.3,Active,94,17,75,22,0.8,86,91,–,–,–,–,–,–,–,–,–,–,inhibition (INH) (Cytochrome P450 2C9): Active; inhibition (INH) (Cytochrome P450 2C19): Active
CC(c1ccc2ncc(-c3cnn(C)c3)cc2c1)n1nnc2ncc(-c3ccncc3)nc21 (stereo unspecified),1.2,–,94,22,90,61,0.9,78,104,< 50,< 50,< 50,< 50,< 50,–,–,–,–,–,inhibition (INH) (Cytochrome P450 3A4 [8]): Active
CC(c1cc2cc(-c3cnn(C)c3)cnc2cc1F)n1nnc2ncc(-c3ccc(C(N)=O)c(F)c3)nc21 (stereo unspecified),0.6,–,115,2,103,1,0.9,6,120,< 50,< 50,< 50,< 50,< 50,< 50,< 50,< 50,< 50,< 50,Vd [15]: 2 L/kg; half-life [17]: 3.2 h; AUC(0-t) at 24 h [18]: 879 ng·h/mL; clearance [21]: 9.33 mL/min/kg; Cmax [22]: 98.9 ng/mL; bioavailability [24]: 8.2%
CC(c1cc2cc(-c3cnn(C)c3)cnc2cc1F)n1nnc2ncc(-c3cnn(C)c3)nc21 (stereo unspecified),1.7,Active,103,5,65,34,0.9,11,101,–,–,–,–,–,< 50,< 50,< 50,< 50,< 50,–
"CC(c1cc2cc(-c3cnn(C)c3)cnc2cc1F)n1nnc2ncc(-c3cnn(CCO)c3)nc21 (single isomer, unassigned; enantiomer 1)",–,–,–,–,–,–,–,–,–,–,–,–,–,–,–,–,–,–,–,IC50 (SNU-5; snu-5): 0.8 nM; IC50 [25]: 0.68 nM; IC50 (NCI-H1993; nci-h1993): 0.7 nM; F (Rattus norvegicus): 8.6%
CC(c1c(F)cc2ncc(-c3cnn(C)c3)cc2c1F)n1nnc2ncc(-c3ccc(C(N)=O)c(F)c3)nc21 (stereo unspecified),0.4,Active,94,11,99,12,0.4,50,97,–,–,–,–,–,< 50,< 50,< 50,< 50,< 50,–
"CC(c1cc2cc(-c3cnn(C)c3)cnc2cc1F)n1nnc2ncc(-c3cnn(CCO)c3)nc21 (single isomer, unassigned; enantiomer 2)",–,–,–,–,–,–,0.6,–,–,–,–,–,–,–,–,–,–,–,–,IC50 (SNU-5; snu-5): 0.6 nM; IC50 [25]: 0.48 nM; bioavailability [24]: 8.8%
CC(c1cc2cc(-c3cnn(C)c3)cnc2cc1F)n1nnc2ncc(-c3ccncc3)nc21 (stereo unspecified),2.5,–,106,4,103,55,3.2,49,113,< 50,< 50,< 50,< 50,< 50,–,–,–,–,–,inhibition (INH) (Cytochrome P450 3A4 [8]): Active; inhibition (INH) (Cytochrome P450 2C9): Active; inhibition (INH) (Cytochrome P450 2C19): Active

# Source: ChEMBL document CHEMBL4020721 (Eur J Med Chem, 2017)
